Experimental data pooled from the literature.
Protocols differ between the studies behind these lines.

Structure (SMILES) | test system | conditions | Tmax
CCO[C@H]1CCN(Cc2c(OC)cc(C)c3[nH]ccc23)[C@H](c2ccc(C(=O)O)cc2)C1 | human, plasma | oral, 100 mg, multiple doses, twice daily, patients | 1.53 h
Cc1nc(NC(=O)N2CCC[C@H]2C(N)=O)sc1-c1ccnc(C(C)(C)C(F)(F)F)c1 | human, plasma | oral, 400 mg, patients | 2 h
O=C(Nc1c(Cl)cncc1Cl)c1ccc(OC(F)F)c(OCC2CC2)c1 | human, plasma | oral, 0.25 mg, single dose | 0.75 h
NS(=O)(=O)NCCNc1nonc1C(=NO)Nc1ccc(F)c(Br)c1 | human, plasma | oral, 500 mg, multiple doses, twice daily, steady state, patients | 2 h
C[C@@H](Nc1cc(F)cc(F)c1)c1cc(C(=O)N(C)C)cc2c(=O)cc(N3CCOCC3)oc12 | human, plasma | oral, 120 mg, single dose, patients | 2 h
COc1ccc([C@@H]2CN(C(=O)[C@@H](O)CO)C[C@@]2(C)[C@@H](C)O)cc1OC1CN(c2ccc(C)cn2)C1 | human, plasma | oral, 20 mg, single dose, healthy volunteers | 1.5 h
C=CC(=O)N(C)CCOc1c(N)ncnc1-c1cc(F)cc(NC(=O)c2ccc(C3CC3)cc2F)c1C | human, blood | oral, 1.5 mg, single dose, healthy volunteers | 0.5 h
CS(=O)(=O)CCC#N | human, plasma | oral, 100 mg, multiple doses, once daily | 1 h
CC(C)(O)c1ccccc1-c1ccc2[nH]c(/C=C/c3ccc(C(F)(F)F)cc3)nc2c1 | male human, plasma | oral, 5 mg, single dose, fasted | 3.95 h
COc1cc(N2CCC(N3CCN(C)CC3)CC2)ccc1Nc1ncnc(Nc2ccccc2S(=O)(=O)C(C)C)n1 | human, plasma | oral, 325 mg, multiple doses, patients | 3.75 h
CO[C@H]1/C=C\C=C(/C)C(=O)NC2=CC(=O)C(NCCN(C)C)=C(C[C@@H](C)C[C@H](OC)[C@H](O)[C@@H](C)/C=C(\C)[C@@H]1OC(N)=O)C2=O | human, plasma | intravenous, 27 mg/m², patients, infusion | 0.9 h
CO[C@@H]1[C@H](OC(=O)N2CC(CCN3CCOCC3)C2)CC[C@]2(CO2)[C@H]1[C@@]1(C)O[C@@H]1CC=C(C)C | human, plasma | subcutaneous, 0.2 mg, single dose, healthy volunteers | 0.28 h
CC(C)[C@H](N)C(=O)NCCCS(=O)(=O)O | human, plasma | oral, 256.5 mg, multiple doses, twice daily, fasted | 0.5 h
CC(C)(Sc1ccncc1-c1ccc(C#N)c2ccccc12)C(=O)O | male human, plasma | oral, 40 mg, single dose, fasted, healthy volunteers | 0.75 h
CCc1nc2c(C)cc(N3CCN(CC(=O)N4CC(O)C4)CC3)cn2c1N(C)c1nc(-c2ccc(F)cc2)c(C#N)s1 | human, plasma | oral, 600 mg, single dose, fasted, healthy volunteers | 1.8 h
CC(C)n1cc(C#N)c2cc(-n3cc(C(=O)O)cn3)ccc21 | human, plasma | oral, 50 mg, single dose, fasted, healthy volunteers | 3 h
C#C[C@]1(COP(=O)(O)OP(=O)(O)OP(=O)(O)O)O[C@@H](n2cnc3c(N)nc(F)nc32)C[C@@H]1O | human, plasma | oral, 15 mg, single dose | 6 h
Cn1cc(-c2ccc(S(=O)(=O)[C@@H]3C[C@@H](C(=O)NC4(C#N)CC4)N(C(=O)C4(C(F)(F)F)CC4)C3)c(C(F)(F)F)c2)cn1 | human, plasma | oral, 600 mg, single dose, fasted, healthy volunteers | 3.5 h
